In ChEMBL document CHEMBL4364248, “Discovery of 1,2,4-oxadiazole-Containing hydroxamic acid derivatives as histone deacetylase inhibitors potential application in cancer therapy” (Eur J Med Chem, 2019):

Key:
[1] = test system: JeKo-1; test: Induction of apoptosis in human JeKo1 cells assessed as early apoptotic cells at 1000 nM after 48 hrs by annexin V-FITC/propidium iodide staining-based flow cytometric method (reference value: 3.34 %); format: functional
How it was run: (§1)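 Jeko-1 cells were grown in RPMI-1640 with 10% FBS at 37 °C under 5% CO2. They were exposed to 0, 10, 100 or 1000 nM for 48 h, then apoptosis induction was analysed.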

[2] = AUC ( 0 to t) in Sprague-Dawley rat at 5 mg/kg, iv measured upto 24 hrs by LC-MS/MS analysis; format: ADME, organism-based; parameters: dose 5 mg/kg, time < 24 hr, route intravenous; details: in vivo
How it was run: (§2)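 SD rats (200-250 g), six per time point, given 5 mg/kg as a tail-vein bolus or orally. Blood was taken by cardiac puncture before dosing and at 5, 15, 30, 45 min and 1, 2, 4, 6, 8, 10, 12 and 24 h. Plasma was spun at 4000 g for 15 min at 4 °C and stored at -80 °C. Analysis was LC-MS/MS with multiple-reaction monitoring, followed by noncompartmental analysis.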

[3] = test system: JeKo-1; test: Induction of apoptosis in human JeKo1 cells assessed as early apoptotic cells at 10 nM after 48 hrs by annexin V-FITC/propidium iodide staining-based flow cytometric method (reference value: 3.34 %); format: functional; how it was run: as §1
[4] = test system: MDA-MB-231; test: Antiproliferative activity against human MDA-MB-231 cells after 72 hrs by MTT assay; format: functional, cell-based; details: MDA-MB-231, 72 h
[5] = molecular target: Histone deacetylase 1/2/3 (Homo sapiens) (UniProt Q13547+O15379+Q92769); test: Inhibition of HDAC1/2/3 in human MM1S cells assessed as increase in H3 acetylation after 6 hrs by Western blot analysis; format: cell-based
[6] = test system: JeKo-1; test: Induction of apoptosis in human JeKo1 cells assessed as late apoptotic cells at 100 nM after 48 hrs by annexin V-FITC/propidium iodide staining-based flow cytometric method (reference value: 3.07 %); format: functional; how it was run: as §1
[7] = test system: JeKo-1; test: Cell cycle arrest in human JeKo1 cells assessed as accumulation at G1 phase at 100 nM after 24 hrs by propidium iodide staining based flow cytometric analysis (reference value: 63.16 %); format: functional
[8] = molecular target: Histone deacetylase 1 (Homo sapiens, UniProt Q13547); test: Inhibition of recombinant full length HDAC1 (unknown origin) using Ac-peptide-AMC as substrate at 100 nM after 1 hr by fluorescence assay relative to control
Chain of Histone deacetylase 1 (Q13547 whole entry): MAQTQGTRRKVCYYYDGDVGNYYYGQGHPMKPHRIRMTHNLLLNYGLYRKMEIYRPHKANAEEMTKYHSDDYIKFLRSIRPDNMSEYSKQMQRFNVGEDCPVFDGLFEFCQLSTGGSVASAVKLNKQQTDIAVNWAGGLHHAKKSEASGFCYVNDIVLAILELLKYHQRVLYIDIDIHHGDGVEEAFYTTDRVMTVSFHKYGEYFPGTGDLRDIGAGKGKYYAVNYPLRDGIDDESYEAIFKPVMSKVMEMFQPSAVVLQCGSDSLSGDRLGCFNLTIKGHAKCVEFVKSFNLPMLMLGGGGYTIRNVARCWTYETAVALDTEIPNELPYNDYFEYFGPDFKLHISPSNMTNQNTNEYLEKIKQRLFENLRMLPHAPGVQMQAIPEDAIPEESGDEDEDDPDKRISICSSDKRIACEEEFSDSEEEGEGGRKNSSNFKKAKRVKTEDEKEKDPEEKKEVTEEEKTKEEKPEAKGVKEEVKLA
How it was run: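 Full-length recombinant HDAC1 or HDAC6 was incubated with compound, trypsin and Ac-peptide-AMC substrate for 1 h at room temperature. Fluorescence was read at ex 355/em 460 nm. Inhibition was calculated against the DMSO vehicle control.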

[9] = molecular target: Protein deacetylase HDAC6 (Homo sapiens, UniProt Q9UBN7); test: Inhibition of recombinant full length HDAC6 (unknown origin) using Ac-peptide-AMC as substrate after 1 hr by fluorescence assay
Chain of Protein deacetylase HDAC6 (Q9UBN7 whole entry): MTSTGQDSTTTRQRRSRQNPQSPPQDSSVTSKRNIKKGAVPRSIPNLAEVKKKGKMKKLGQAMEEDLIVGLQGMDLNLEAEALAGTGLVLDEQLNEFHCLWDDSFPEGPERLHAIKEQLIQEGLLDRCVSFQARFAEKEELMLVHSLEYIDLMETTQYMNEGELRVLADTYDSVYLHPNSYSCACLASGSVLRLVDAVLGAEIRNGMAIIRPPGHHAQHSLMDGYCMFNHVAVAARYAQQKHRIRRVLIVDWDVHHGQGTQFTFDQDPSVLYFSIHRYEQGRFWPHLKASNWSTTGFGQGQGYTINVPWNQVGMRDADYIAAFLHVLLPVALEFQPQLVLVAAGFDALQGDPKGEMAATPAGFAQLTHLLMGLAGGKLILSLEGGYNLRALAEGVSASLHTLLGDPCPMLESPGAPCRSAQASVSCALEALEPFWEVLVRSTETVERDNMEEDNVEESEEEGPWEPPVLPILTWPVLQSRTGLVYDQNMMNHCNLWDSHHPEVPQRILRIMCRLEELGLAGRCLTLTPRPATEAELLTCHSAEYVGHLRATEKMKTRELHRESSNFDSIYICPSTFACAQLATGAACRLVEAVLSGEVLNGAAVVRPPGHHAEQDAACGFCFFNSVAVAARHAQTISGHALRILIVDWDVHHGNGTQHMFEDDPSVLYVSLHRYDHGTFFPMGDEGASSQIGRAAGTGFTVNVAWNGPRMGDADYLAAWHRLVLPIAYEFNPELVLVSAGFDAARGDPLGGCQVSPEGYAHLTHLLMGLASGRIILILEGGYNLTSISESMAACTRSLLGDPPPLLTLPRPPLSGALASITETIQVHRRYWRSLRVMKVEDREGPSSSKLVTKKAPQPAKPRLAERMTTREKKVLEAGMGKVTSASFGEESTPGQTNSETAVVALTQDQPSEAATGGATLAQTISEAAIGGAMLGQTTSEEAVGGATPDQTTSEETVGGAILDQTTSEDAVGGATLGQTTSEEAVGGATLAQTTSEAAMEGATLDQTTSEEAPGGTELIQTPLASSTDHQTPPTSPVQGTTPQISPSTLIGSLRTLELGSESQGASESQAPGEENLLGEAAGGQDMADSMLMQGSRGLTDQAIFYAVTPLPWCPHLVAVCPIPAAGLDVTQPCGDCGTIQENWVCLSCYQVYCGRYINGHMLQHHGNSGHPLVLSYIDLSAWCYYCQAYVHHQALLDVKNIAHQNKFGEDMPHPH

[10] = test system: JeKo-1; test: Induction of apoptosis in human JeKo1 cells assessed as viable cells at 1000 nM after 48 hrs by annexin V-FITC/propidium iodide staining-based flow cytometric method (reference value: 91.6 %); format: functional; details: JeKo-1, 48 h, read-out: Activity; how it was run: as §1
[11] = test system: SK-OV-3; test: Antiproliferative activity against human SKOV3 cells after 72 hrs by MTT assay; format: functional, cell-based; details: SK-OV-3, 72 h
[12] = Toxicity in NOD/SCID mouse xenografted with human Daudi cells assessed as organ damage at 10 mg/kg, iv treated on day 1,3 and 5 per week and measured for every 2 days by H and E staining based assay; format: organism-based; details: in vivo, 48 h
How it was run: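 Female NOD/SCID mice (5–6 weeks) bearing s.c. Daudi xenografts, six per group. Dosing was 10 mg/kg i.v. or 20 mg/kg p.o. in 8% HP-β-CD on days 1, 3 and 5 weekly. Behaviour was observed, and organ tissues were collected at sacrifice for H&E staining.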

[13] = test system: Daudi; test: Antitumour activity against human Daudi cells xenografted in NOD/SCID mouse assessed as reduction in tumour growth at 10 mg/kg, iv treated on day 1,3 and 5 per week and measured for every 2 days; format: functional; details: read-out: TGI
How it was run: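 Daudi cells (107 in 100 µL serum-free RPMI 1640) were injected s.c. into the right flank of 5–6 week female NOD/SCID mice. At 100–200 mm3, mice were randomized six per group. Dosing was 10 mg/kg i.v. or 20 mg/kg p.o. in 8% HP-β-CD on days 1, 3 and 5 each week. Tumors were measured by caliper every 2 days, with TV = length × width² × 0.5.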

[14] = test system: HCT-116; test: Antiproliferative activity against human HCT116 cells after 72 hrs by MTT assay; format: functional, cell-based; details: HCT-116, 72 h
[15] = Half life in Sprague-Dawley rat at 5 mg/kg, iv measured upto 24 hrs by LC-MS/MS analysis; format: ADME, organism-based; details: in vivo; how it was run: as §2

Cc1ccc(CN2CCC(c3noc(CN(C)c4ncc(C(=O)NO)cn4)n3)CC2)cc1
Activity [1]: 42.7%
AUC(0-t) at 24 h [2]: 433 ng·h/mL
Activity [3]: 5.57%
IC50 [4]: 25.6 nM
inhibition [5]: Dose-dependent effect
Activity [6]: 17.3%
Activity [7]: 80.74%
inhibition [8]: 96%
IC50 [9]: 56 nM
viability at 1 µM [10]: 26.9%
IC50 [11]: 20.5 nM
Activity [12]: Non-Toxic
inhibition in vivo at 10 mg/kg [13]: 46.1%
IC50 [14]: 16 nM
half-life [15]: 23.4 min
